ChEMBL document CHEMBL3244011, “(Aryloxy)[p-(aryloxy)phenyl]- and (aryloxy)[p-(arylthio)phenyl]acetic acids and esters as hypolipidemic agents” (1979)

What was measured:
Assay type in all cases: functional
Parameters in all cases: scale not given: the % may be the effect or the level left
Rattus norvegicus [1] = assay: Hypolipidemic activity in COBBS-CD rat assessed as reduction in serum triglyceride level at 0.03% administered with chow diet after 5 days relative to control
How it was run: (§1)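 The compound was given in ground chow at 0.1, 0.03 or 0.01% w/w (about 100, 30 and 10 mg/kg) to male COBBS-CD rats (n=4; solvent-chow controls n=8) for 5 days ad libitum. Rats were killed by decapitation and blood collected. Serum triglycerides were assayed by an automated method and compared with controls; ± values are SD.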

Rattus norvegicus [2] = assay: Hypolipidemic activity in COBBS-CD rat assessed as reduction in serum triglyceride level at 0.1% administered with chow diet after 5 days relative to control; how it was run: as §1
Rattus norvegicus [3] = assay: Hypolipidemic activity in COBBS-CD rat assessed as reduction in serum triglyceride level at 0.01% administered with chow diet after 5 days relative to control; how it was run: as §1
Rattus norvegicus [4] = assay: Hypolipidemic activity in COBBS-CD rat assessed as reduction in serum sterol level at 0.1% administered with chow diet after 5 days relative to control
How it was run: (§2)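 Male COBBS-CD rats, four per treated group and eight per control group. The compound was mixed into ground rat chow at 0.1, 0.03 or 0.01% w/w (about 100, 30 and 10 mg/kg). Control chow received only the mixing solvent (methanol-chloroform 1:3 v/v). Food and water were ad libitum for 5 days, then rats were decapitated and blood collected. Serum sterols were measured by an automated method and expressed relative to controls; ± values are SD.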

Rattus norvegicus [5] = assay: Hypolipidemic activity in COBBS-CD rat assessed as reduction in serum sterol level at 0.03% administered with chow diet after 5 days relative to control; how it was run: as §2
Rattus norvegicus [6] = assay: Hypolipidemic activity in COBBS-CD rat assessed as reduction in serum sterol level at 0.01% administered with chow diet after 5 days relative to control; how it was run: as §2

| SMILES | Activity (Rattus norvegicus [1]) [%] | Activity (Rattus norvegicus [2]) [%] | Activity (Rattus norvegicus [3]) [%] | Activity (Rattus norvegicus [4]) [%] | Activity (Rattus norvegicus [5]) [%] | Activity (Rattus norvegicus [6]) [%] |
| --- | --- | --- | --- | --- | --- | --- |
| COC(=O)C(Oc1ccc(Cl)c2ccccc12)c1ccc(Oc2ccc(Cl)cc2)cc1 (stereo not given) | -8 | 32 | -15 | 11 | -3 | -18 |
| COC(=O)C(Oc1ccc(Cl)cc1)c1ccc(Oc2ccc(Cl)cc2)cc1 (stereo not given) | 48 | 56 | 39 | 33 | 23 | 16 |
| COC(=O)C(Oc1ccccc1)c1ccc(Oc2ccc(Cl)cc2)cc1 (stereo not given) | 67 | 68 | 77 | 31 | 18 | 18 |
| COC(=O)C(Oc1ccc(C(C)(C)C)cc1)c1ccc(Oc2ccc(Cl)cc2)cc1 (stereo not given) | 53 | 57 | 41 | 20 | 20 | 27 |
| COC(=O)C(Oc1cccc(C(F)(F)F)c1)c1ccc(Oc2ccc(Cl)cc2)cc1 (stereo not given) | 47 | 61 | 18 | 28 | 16 | -6 |
| COC(=O)C(Oc1cccc(C(C)(C)C)c1)c1ccc(Oc2ccc(Cl)cc2)cc1 (stereo not given) | 49 | 63 | 41 | 41 | 20 | 23 |
| COC(=O)C(Oc1cc(Cl)c(Cl)c(Cl)c1)c1ccc(Oc2ccc(Cl)cc2)cc1 (stereo not given) | 46 | 55 | 15 | 30 | -2 | 3 |
| COC(=O)C(Oc1ccc(OCc2ccccc2)cc1)c1ccc(Oc2ccc(Cl)cc2)cc1 (stereo not given) | 37 | 57 | 29 | 30 | 26 | 13 |
| O=C(O)C(Oc1ccc(Oc2ccccc2)cc1)c1ccc(Oc2ccc(Cl)cc2)cc1 (stereo not given) | 38 | 54 | 53 | 33 | 21 | 13 |
| COC(=O)C(Oc1cc(C)c(Cl)c(C)c1)c1ccc(Oc2ccc(Cl)cc2)cc1 (stereo not given) | 49 | 66 | 33 | 21 | 22 | 0 |
| COC(=O)C(Oc1ccc(C(C)(C)C)cc1Cl)c1ccc(Oc2ccc(Cl)cc2)cc1 (stereo not given) | 50 | 64 | 25 | 28 | 29 | 17 |
| COC(=O)C(Oc1cc(Cl)cc(Cl)c1)c1ccc(Oc2ccc(Cl)cc2)cc1 (stereo not given) | 6 | 47 | -44 | 26 | 10 | -11 |
| COC(=O)C(Oc1cccc2ccccc12)c1ccc(Oc2ccc(Cl)cc2)cc1 (stereo not given) | 36 | 39 |  | 4 | 3 |  |
| COC(=O)C(Oc1ccc(C)c(C)c1)c1ccc(Oc2ccc(Cl)cc2)cc1 (stereo not given) | 45 | 63 | 23 | 46 | 28 | 18 |
| COC(=O)C(Oc1cccc2c1CCCC2)c1ccc(Oc2ccc(Cl)cc2)cc1 (stereo not given) | -1 | 41 | -34 | 23 | 14 | 1 |
| COC(=O)C(Oc1ccc2c(c1)CCC2)c1ccc(Oc2ccc(Cl)cc2)cc1 (stereo not given) | 51 | 52 | 37 | 25 | 30 | 26 |
| COC(=O)C(Oc1ccc2ccccc2c1)c1ccc(Oc2ccc(Cl)cc2)cc1 (stereo not given) | 44 | 55 | 32 | 32 | 15 | 10 |
| COC(=O)C(Oc1ccc(C(F)(F)F)cc1)c1ccc(Oc2ccc(Cl)cc2)cc1 (stereo not given) | 51 | 53 | 60 | 20 | 28 | 24 |
| COC(=O)C(Oc1ccc2c(c1)CCCC2)c1ccc(Oc2ccc(Cl)cc2)cc1 (stereo not given) | 35 | 47 | 8 | 42 | 26 | 24 |

| SMILES | Activity (Rattus norvegicus [1]) [%] | Activity (Rattus norvegicus [2]) [%] | Activity (Rattus norvegicus [3]) [%] | Activity (Rattus norvegicus [4]) [%] | Activity (Rattus norvegicus [5]) [%] | Activity (Rattus norvegicus [6]) [%] |
| --- | --- | --- | --- | --- | --- | --- |
| COC(=O)C(Oc1ccc(Cl)c2c1CCCC2)c1ccc(Oc2ccc(Cl)cc2)cc1 (stereo not given) | 28 | 54 | 24 | 25 | 30 | -1 |
| COC(=O)C(Oc1ccc(C2(C)CCCCC2)cc1)c1ccc(Oc2ccc(Cl)cc2)cc1 (stereo not given) | 70 | 65 | 64 | 18 | 13 | 26 |
| COC(=O)C(Oc1ccc(C23CC4CC(CC(C4)C2)C3)cc1)c1ccc(Oc2ccc(Cl)cc2)cc1 (stereo not given) | 29 | 17 | 11 | 3 | 16 | 14 |
| O=C(O)C(Oc1ccc(Cl)cc1)c1ccc(Oc2ccc(Cl)cc2)cc1 (stereo not given) | 50 | 60 | 34 | 31 | 23 | 12 |
| CCOC(=O)C(Oc1ccc(Cl)cc1)c1ccc(Oc2ccc(Cl)cc2)cc1 (stereo not given) | 51 | 60 | 40 | 25 | 25 | 18 |
| COC(=O)C(Oc1ccc(F)cc1)c1ccc(Oc2ccc(C#N)cc2)cc1 (stereo not given) | 31 | 60 | 38 | 33 | 19 | 13 |
| COC(=O)C(Oc1ccc(Cl)cc1)c1ccc(Oc2ccc(S(C)(=O)=O)cc2)cc1 (stereo not given) | -11 | 22 | 11 | 15 | -1 | 8 |
| COC(=O)C(Oc1ccc(F)cc1)c1ccc(Oc2ccc(S(C)(=O)=O)cc2)cc1 (stereo not given) | -8 | 3 | 16 | 10 | -1 | -3 |
| COC(=O)C(Oc1ccc(C(C)(C)C)cc1)c1ccc(Oc2ccc(NC(C)=O)cc2)cc1 (stereo not given) | 50 | 55 | 44 | 16 | 18 | 5 |
| O=C(O)C(Oc1ccccc1)c1ccc(Oc2ccccc2)cc1 (stereo not given) | 37 | 51 | 3 | 22 | 15 | 21 |
| COC(=O)C(Oc1ccc(C(C)(C)C)cc1)c1ccc(Oc2ccc(Cl)c3ccccc23)cc1 (stereo not given) | 39 | 56 | 29 | 23 | 24 | 16 |
| COC(=O)C(Oc1ccc(F)cc1)c1ccc(Oc2cccc(C(F)(F)F)c2)cc1 (stereo not given) | 27 | 48 | 45 | 32 | 6 | 4 |
| COC(=O)C(Oc1cccc(C(F)(F)F)c1)c1ccc(Oc2ccc(C(C)(C)C)cc2)cc1 (stereo not given) | -18 | 19 | -12 | 13 | -4 | -5 |
| COC(=O)C(Oc1ccc(C2CCCCC2)cc1)c1ccc(Oc2ccc(C(C)(C)C)cc2)cc1 (stereo not given) | 49 | 52 | 29 | 33 | 16 | -5 |
| COC(=O)C(Oc1ccc(Cl)cc1)c1ccc(Sc2ccc(Cl)cc2)cc1 (stereo not given) | 62 | 64 | 66 | 25 | 25 | 17 |
| COC(=O)C(Oc1ccc(C(C)(C)C)cc1)c1ccc(Sc2ccc(Cl)cc2)cc1 (stereo not given) | 56 | 59 | 45 | 12 | 27 | 10 |
| COC(=O)C(Oc1ccc(Cl)cc1)(C(=O)OC)c1ccc(Oc2ccc(Cl)cc2)cc1 | 48 | 63 | -2 | 32 | 25 | 9 |
| COC(=O)C(Oc1ccc(Cl)cc1)c1ccc([S+]([O-])c2ccc(Cl)cc2)cc1 (stereo not given) | 35 | 55 | 12 | 31 | 11 | 15 |
